Experimental data from paper PMC9303693 (Journal of Clinical Pharmacology, 2022).
Values joined by “and” are separate entries in the source; they are usually repeats but may differ in a detail not shown here. Identical values can stand only once. Like-named read-outs stand apart in the source and are kept apart here. Marks after values point to notes of the source that are not given here. Values belong to the molecule of their own block, whether it stands above or below them.

Assays:
[1] = assay type: in vivo, human; conditions: for CL/F / Vd/F: acalabrutinib; for AUC: AUC0‐inf; for Vd/F: Vz/F; for half-life: t1/2, total plasma acalabrutinib; for Tmax: median (minimum, maximum)
[2] = Urinary excretion and renal clearance after a single 50-mg dose; assay type: in vivo, human; conditions: for mean renal clearance: ACP-5862; for CL renal: human, urine, oral, 50 mg, mean renal clearance
Procedure, shortened: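 In study 2, a single oral 50-mg capsule was taken with ≈240 mL water after an overnight fast. Urine was collected predose, 0–4 h and 4–24 h post-dose and pooled per interval for each subject. Analytes were quantified by validated LC-MS/MS with deuterated internal standards over a nominal urine range of 5 to 5000 ng/mL.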

[3] = tested on: human plasma; assay: Plasma protein binding in study 2 subjects; assay type: in vitro ADME
Procedure, shortened: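 Severe hepatic impairment and matched control subjects received a single oral 50-mg dose of the test compound after an overnight fast. Blood (4 mL) was drawn on day 1 at 0.863, 1.75 and 6.5 h post-dose. Binding of parent and active metabolite in the plasma was assessed by ultracentrifugation to estimate the unbound fraction.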

[4] = tested on: human plasma; assay: In vitro protein binding in human plasma; assay type: in vitro ADME; conditions: for in vitro protein binding: human plasma
[5] = tested on: BTK; conditions: cited from earlier work
[6] = cited from earlier work
[7] = cited from earlier work; remark: listed apart in the source
[8] = Safety evaluation; assay type: in vivo, human; conditions: for Number (%) of subjects with TEAEs: single oral 50-mg dose
Procedure, shortened: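 After an overnight fast, subjects took a single oral 50-mg dose as capsules with ≈240 mL water on day 1. AEs were collected until follow-up contact 14 days post-dose. Safety monitoring covered concomitant medications, serial hematology, serum chemistry and urinalysis, vital signs, 12-lead ECGs and physical examinations. Findings were summarized descriptively.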

[9] = In vitro protein binding in human plasma; assay type: in vitro ADME; conditions: human, plasma
[10] = molecular target: human serum albumin (Homo sapiens, UniProt P02768); assay: In vitro protein binding in human serum albumin solution; assay type: in vitro ADME
Sequence of human serum albumin (P02768 25-609): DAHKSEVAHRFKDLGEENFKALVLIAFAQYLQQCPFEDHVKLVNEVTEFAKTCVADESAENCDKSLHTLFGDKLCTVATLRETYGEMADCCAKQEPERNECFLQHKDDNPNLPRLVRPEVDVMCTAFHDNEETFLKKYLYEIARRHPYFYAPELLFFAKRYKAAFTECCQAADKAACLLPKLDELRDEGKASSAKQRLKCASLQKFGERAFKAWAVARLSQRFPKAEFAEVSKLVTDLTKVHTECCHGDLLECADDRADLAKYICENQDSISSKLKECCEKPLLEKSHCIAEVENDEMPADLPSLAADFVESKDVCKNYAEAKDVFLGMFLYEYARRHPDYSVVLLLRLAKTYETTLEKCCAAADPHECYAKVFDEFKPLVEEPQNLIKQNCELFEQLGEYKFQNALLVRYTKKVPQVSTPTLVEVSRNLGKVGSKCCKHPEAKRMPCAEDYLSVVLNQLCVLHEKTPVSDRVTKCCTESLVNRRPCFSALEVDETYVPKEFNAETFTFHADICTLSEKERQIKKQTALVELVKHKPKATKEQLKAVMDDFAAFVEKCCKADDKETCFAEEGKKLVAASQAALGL

[11] = In vitro protein binding in α1-acid glycoprotein solution; assay type: in vitro ADME; conditions: human
[12] = Earlier clinical studies of acalabrutinib; assay type: in vivo, human; conditions: 400-mg vs 50-mg dose, healthy subjects (data on file)
[13] = ACP-5862/acalabrutinib, study 2, Control (n = 8), arithmetic mean (SD)
[14] = ACP-5862/acalabrutinib, study 2, Severe (n = 8), arithmetic mean (SD)
[15] = ACP-5862, severe hepatic impairment vs control subjects
[16] = plasma ACP-5862, ANOVA, exponentiated LSM, Control, n 8
[17] = plasma ACP-5862, Severe vs normal hepatic function (reference)
[18] = subjects with severe hepatic impairment
[19] = both, human, plasma, po, 50 mg, single oral 50-mg dose, Control (n = 13), arithmetic mean (SD)
[20] = both, human, plasma, po, 50 mg, single oral 50-mg dose, Mild (n = 6), arithmetic mean (SD)
[21] = both, human, plasma, po, 50 mg, single oral 50-mg dose, Moderate (n = 6), arithmetic mean (SD)
[22] = human, plasma, po, 50 mg, single oral 50-mg dose, Severe (n = 8), arithmetic mean (SD)
[23] = plasma acalabrutinib, Mild vs normal hepatic function (reference)
[24] = plasma acalabrutinib, Moderate vs normal hepatic function (reference)
[25] = plasma acalabrutinib, Severe vs normal hepatic function (reference)
[26] = severe hepatic impairment, study 2
[27] = acalabrutinib, matched normal hepatic function subjects
[28] = acalabrutinib, subjects with severe hepatic impairment
[29] = healthy subjects (n = 17), relative to no pretreatment
[30] = healthy subjects, single 400-mg dose

MR:AUC0‐inf (metabolite‐to‐parent ratio) [1, 13]: 3.59 and 3.6 ± 0.9
MR:AUC0‐last (metabolite‐to‐parent ratio) [1, 13]: 3.1 ± 0.7
MR:Cmax (metabolite‐to‐parent ratio) [1, 13]: 1.15 and 1.1 ± 0.4
MR:AUC0‐last (metabolite‐to‐parent ratio) [1, 14]: 0.6 ± 0.4
MR:Cmax (metabolite‐to‐parent ratio) [1, 14]: 0.247 and 0.2 ± 0.1
geometric mean ratio for AUC [1, 15]: 0.9
geometric mean ratio for Cmax [1, 15]: 1.01
AUC0‐inf, LS Mean [1, 16]: 817.0 ng·h/mL
Cmax, LS Mean [1, 16]: 166.5 ng/mL
AUC0‐inf, LS Mean ([1]; plasma ACP-5862, ANOVA, exponentiated LSM, Severe, n 6): 782.2 ng·h/mL
Cmax, LS Mean ([1]; plasma ACP-5862, ANOVA, exponentiated LSM, Severe, n 8): 168.7 ng/mL
AUC0‐inf GMR: Test/Reference [1, 17]: 95.7%
Cmax GMR: Test/Reference [1, 17]: 101.4%
mean renal clearance ([2]; matched control subjects with normal hepatic function): 605.3 mL/h
mean renal clearance [2, 18]: 692.6 mL/h
amount of the metabolite excreted in urine ([2]; ACP-5862 after 50-mg acalabrutinib, subjects with severe hepatic impairment): ≈ 0.415 mg
mean protein binding ([3]; healthy matched controls): ≈ 98%
mean protein binding [3, 18]: ≈ 94%
in vitro protein binding ([4]; plasma concentration 1 μM (0.482 μg/mL)): 98.7%
in vitro protein binding ([4]; plasma concentration 10 μM (4.82 μg/mL)): 98.6%
Structure (SMILES): CC#CC(=O)NCCCC(=O)c1nc(-c2ccc(C(=O)Nc3ccccn3)cc2)c2c(N)nccn12 [ACP‐5862]
potency for BTK inactivation relative to parent acalabrutinib [5]: ≈ 50%
share of total acalabrutinib‐related material in plasma ([6]; human, plasma): > 10%

Structure (SMILES): C=CC(=O)N1CCC[C@@H](n2nc(-c3ccc(Oc4ccccc4)cc3)c3c(N)ncnc32)C1 [ibrutinib]
mean AUC, fold higher compared with healthy controls ([7]; mild hepatic impairment): 2.7 fold
mean AUC, fold higher compared with healthy controls ([7]; moderate hepatic impairment): 8.0 fold
mean AUC, fold higher compared with healthy controls ([7]; severe hepatic impairment): 9.5 fold

Structure (SMILES): CC#CC(=O)N1CCC[C@H]1c1nc(-c2ccc(C(=O)Nc3ccccn3)cc2)c2c(N)nccn12 [Acalabrutinib]
CL/F ([1]; single oral 50-mg dose, Control (n = 13), arithmetic mean (SD)): 218.1 ± 103.1 ^a L/h
CL/F ([1]; single oral 50-mg dose, Mild (n = 6), arithmetic mean (SD)): 156.6 ± 91.1 L/h
CL/F ([1]; single oral 50-mg dose, Moderate (n = 6), arithmetic mean (SD)): 280.8 ± 372.7 L/h
CL/F ([1]; single oral 50-mg dose, Severe (n = 8), arithmetic mean (SD)): 48.7 ± 30.7 L/h
CL/F ([1]; single oral 50-mg dose, Severe (n = 8), arithmetic mean (SD), listed as acalabrutinib): 48.7 L/h
AUC ([1]; both, human, plasma, oral, 50 mg, LS Mean, plasma acalabrutinib, ANOVA, exponentiated LSM, Control, n 13): 250 ng·h/mL
AUC ([1]; both, human, plasma, oral, 50 mg, LS Mean, plasma acalabrutinib, ANOVA, exponentiated LSM, Mild, n 6): 366 ng·h/mL
AUC ([1]; both, human, plasma, oral, 50 mg, LS Mean, plasma acalabrutinib, ANOVA, exponentiated LSM, Moderate, n 6): 326 ng·h/mL
Cmax ([1]; both, human, plasma, oral, 50 mg, Cmax, LS Mean, plasma acalabrutinib, ANOVA, exponentiated LSM, Control, n 14): 152 ng/mL
Cmax ([1]; both, human, plasma, oral, 50 mg, Cmax, LS Mean, plasma acalabrutinib, ANOVA, exponentiated LSM, Mild, n 6): 292 ng/mL
Cmax ([1]; both, human, plasma, oral, 50 mg, Cmax, LS Mean, plasma acalabrutinib, ANOVA, exponentiated LSM, Moderate, n 6): 156 ng/mL
AUC ([1]; both, human, plasma, po, 50 mg, total plasma acalabrutinib, single oral 50-mg dose, Control (n = 13), geometric mean (geometric CV%)): 250 ng·h/mL
AUC ([1]; both, human, plasma, po, 50 mg, total plasma acalabrutinib, single oral 50-mg dose, Mild (n = 6), geometric mean (geometric CV%)): 366 ng·h/mL
AUC ([1]; both, human, plasma, po, 50 mg, total plasma acalabrutinib, single oral 50-mg dose, Moderate (n = 6), geometric mean (geometric CV%)): 326 ng·h/mL
Cmax ([1]; both, human, plasma, po, 50 mg, Cmax, total plasma acalabrutinib, single oral 50-mg dose, fasted, Control, normal hepatic function (n = 14), geometric mean (geometric CV%)): 152 ng/mL
Cmax ([1]; both, human, plasma, po, 50 mg, Cmax, total plasma acalabrutinib, single oral 50-mg dose, fasted, Mild, Child-Pugh class A (n = 6), geometric mean (geometric CV%)): 292 ng/mL
Cmax ([1]; both, human, plasma, po, 50 mg, Cmax, total plasma acalabrutinib, single oral 50-mg dose, fasted, Moderate, Child-Pugh class B (n = 6), geometric mean (geometric CV%)): 156 ng/mL
Vd/F [1, 19]: 722 ± 520 L
Vd/F [1, 20]: 471 ± 222 L
Vd/F [1, 21]: 2140 ± 2720 L
half-life [1, 19]: 2.2 ± 0.8 h
half-life [1, 20]: 2.3 ± 0.9 h
half-life [1, 21]: 7.9 ± 12.7 h
Tmax ([1]; both, human, plasma, po, 50 mg, total plasma acalabrutinib, single oral 50-mg dose, Control (n = 14)): 0.6 h
Tmax ([1]; both, human, plasma, po, 50 mg, total plasma acalabrutinib, single oral 50-mg dose, Mild (n = 6)): 0.8 h
Tmax ([1]; both, human, plasma, po, 50 mg, total plasma acalabrutinib, single oral 50-mg dose, Moderate (n = 6)): 1 h
AUC ([1]; human, plasma, oral, 50 mg, LS Mean, plasma acalabrutinib, ANOVA, exponentiated LSM, Severe, n 8): 1170 ng·h/mL
Cmax ([1]; human, plasma, oral, 50 mg, Cmax, LS Mean, plasma acalabrutinib, ANOVA, exponentiated LSM, Severe, n 8): 726 ng/mL
AUC ([1]; human, plasma, po, 50 mg, total plasma acalabrutinib, single oral 50-mg dose, Severe (n = 8), geometric mean (geometric CV%)): 1170 ng·h/mL
Cmax ([1]; human, plasma, po, 50 mg, Cmax, total plasma acalabrutinib, single oral 50-mg dose, fasted, Severe, Child-Pugh class C (n = 8), geometric mean (geometric CV%)): 726 ng/mL
Vd/F [1, 22]: 167 ± 70.3 L
half-life [1, 22]: 2.7 ± 1.1 h
AUC0‐inf GMR: Test/Reference [1, 23]: 146.2%
Cmax GMR: Test/Reference [1, 23]: 191.3%
AUC0‐inf GMR: Test/Reference [1, 24]: 130.5%
Cmax GMR: Test/Reference [1, 24]: 102.2%
AUC0‐inf GMR: Test/Reference [1, 25]: 467.3%
Cmax GMR: Test/Reference [1, 25]: 476.2%
increase of unbound acalabrutinib AUC0‐last compared with control subjects [1, 26]: 3.6 fold
increase of unbound acalabrutinib Cmax compared with control subjects [1, 26]: 3.8 fold
increase of acalabrutinib Cmax compared with control subjects ([1]; single 50-mg dose, mild hepatic impairment): 1.9 fold
increase of acalabrutinib AUC compared with control subjects ([1]; single 50-mg dose, mild hepatic impairment (Child-Pugh class A)): 1.90 fold
difference in acalabrutinib Cmax compared with control subjects ([1]; single 50-mg dose, moderate hepatic impairment): did not result in any appreciable difference
increase of acalabrutinib AUC compared with control subjects ([1]; single 50-mg dose, moderate hepatic impairment (Child-Pugh class B)): 1.48 fold
Cmax ([1]; total plasma acalabrutinib, single oral 50-mg dose, fasted, Moderate, Child-Pugh class B (n = 6), geometric mean (geometric CV%)): 155.7 (246.9) ng/mL
AUC0‐inf ([1]; total plasma acalabrutinib, single oral 50-mg dose, Moderate (n = 6), geometric mean (geometric CV%)): 326.4 (177.9) ng • h/mL
renal clearance as share of the systemic clearance [2, 27]: ≈ 0.5%
renal clearance as share of the apparent systemic clearance [2, 28]: ≈ 1.7%
CL renal [2, 27]: 21.2 mL/min
CL renal [2, 28]: 12.9 mL/min
share of the 50‐mg oral dose excreted in urine ([2]; matched normal hepatic function subjects, 24-hour urine collection interval): ≈ 0.6%
share of the 50‐mg oral dose excreted in urine [2, 18]: approximately 1.8%
Number (%) of subjects with TEAEs ([8]; Control (n = 14)): 0
Number (%) of subjects with TEAEs ([8]; Mild hepatic impairment (n = 6)): 2 (33)
Number (%) of subjects with TEAEs ([8]; Moderate hepatic impairment (n = 6)): 0
Number (%) of subjects with TEAEs ([8]; Overall (N = 34)): 3 (9)
Number (%) of subjects with TEAEs ([8]; Severe hepatic impairment (n = 8)): 1 (13)
tolerability ([8]; single oral dose of 50 mg, healthy subjects and subjects with mild, moderate, or severe hepatic impairment): well tolerated
deaths, serious AEs, discontinuations due to AEs ([8]; single oral dose of 50 mg, study 1 and study 2): no deaths, serious AEs, or subject discontinuations due to AEs
fraction unbound [9]: 0.025
free fraction (percentage unbound) ([4]; in humans (plasma)): 2.5%
fraction unbound [10]: 0.063
fraction unbound [11]: 0.589
clinical margin of safety for the 50‐mg dose, AUC0‐last [12]: ~16 fold
clinical margin of safety for the 50‐mg dose, Cmax [12]: ≈ 7.5 fold
mean elimination t1/2 [6]: ≈ 1 hour
increase of mean plasma AUC0‐last in the presence of itraconazole [6, 29]: 5.1 fold
increase of mean plasma Cmax in the presence of itraconazole [6, 29]: 3.9 fold
mean AUC0‐last [6, 30]: 3966 ng·h/mL
mean Cmax [6, 30]: 1672 ng/mL
